ChEMBL document CHEMBL1137398, “Synthesis and immunobiological activity of an original series of acyclic lipid a mimics based on a pseudodipeptide backbone” (J Med Chem, 2006)
In brackets after ≈: the same amount, converted by molar mass. Activity calls are given as the source filed them. The rule behind the calls is not given here.

Tests used:
Oryctolagus cuniculus [1] = assay: Induction of pyrogenicity in rabbit assessed as increase in temperature at 0.001 mg/kg, iv; assay type: functional, organism-based; parameters: dose 0.001 mg/kg
Outline: (§1)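 Rabbit pyrogenicity test, iv injection, with water as control. Read-out is the summed temperature rise in three rabbits (°C), scored pass, inconclusive or fail.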

Oryctolagus cuniculus [2] = assay: Induction of pyrogenicity in rabbit assessed as increase in temperature at 0.1 mg/kg, iv; assay type: functional, organism-based; parameters: dose 0.1 mg/kg; outline: as §1
Limulus = assay: Endotoxicity against horseshoe crab blood at 0.1 mg/mL by LAL chromogenic assay; assay type: toxicity, organism-based; conditions: limulus polyphemus
Outline: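 LAL chromogenic endotoxin assay with compound at 0.1 mg/mL. Average of three independent experiments.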

Oryctolagus cuniculus [3] = assay: Induction of pyrogenicity in rabbit assessed as increase in temperature at 0.01 mg/kg, iv; assay type: functional, organism-based; parameters: dose 0.01 mg/kg; outline: as §1
Macrophage = assay: Induction of NO production in murine macrophage; assay type: functional, cell-based; conditions: Mus musculus
Outline: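 Bone-marrow macrophages from six-week-old male C57BL/6 mice, differentiated 8 d in DMEM with 20% horse serum and 30% L929 supernatant. Then set to 700 000 cells/mL in DMEM with 5% FCS. Serially diluted compounds were incubated with cells in triplicate for 22 h at 37 °C, 8% CO₂. Supernatant nitrite measured by Griess reaction at 562 nm (reference 690 nm) against a standard curve. Reported as mean ± SD dose-response.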

PBMC [4] = assay: Antagonist effect on LPS-induced IL6 production in human PBMC at 2 ug/mL; assay type: functional, cell-based
Outline: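 Human PBMC from healthy donor buffy coat, isolated on Ficoll (1.077 g/mL). Cultured at 1 × 10⁶ viable cells/well in RPMI-1640 with 10% FCS, penicillin/streptomycin and L-glutamine. Pre-incubated 90 min at 37 °C, 5% CO₂ with compound at final 0.02, 0.2, 2 or 20 µg/mL. E. coli LPS (055:B5) then added at 0.01 µg/mL. After 24 h, supernatant IL-6 measured by ELISA.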

PBMC [5] = assay: Induction of IL6 production in human PBMC at 20 ug/ml relative to LPS; assay type: functional, cell-based
Outline: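 Human PBMC isolated on Ficoll from donor buffy coat. Cultured at 1 × 10⁶ viable cells/well in RPMI-1640 with 10% FCS and antibiotics. Incubated at 37 °C, 5% CO₂ with compound at final 20 µg/mL. Controls were medium alone and E. coli LPS (055:B5). Supernatant harvested at 24 h and IL-6 measured by ELISA; detection limit 10 pg/mL.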

EC50 (Macrophage) [mg/L] | Compound | Activity (Oryctolagus cuniculus [1]) | Activity (Oryctolagus cuniculus [2]) | Activity (Limulus) [EU/ml] | Activity (Oryctolagus cuniculus [3]) | Activity (PBMC [4]) | Activity (PBMC [5])
3.53 | CCCCCCCCCCCC(=O)O[C@H](CCCCCCCCCCC)CC(=O)NC(CCOP(=O)(O)O)C(=O)NCCC[C@H](CO)NC(=O)C[C@H](O)CCCCCCCCCCC (mixture of isomers) | inactive | Active | 16238 | inactive | inactive | –
6.86 (≈ 7.34 µM) | CCCCCCCCCCCC(=O)O[C@H](CCCCCCCCCCC)CC(=O)N[C@@H](CCOP(=O)(O)O)C(=O)NCCC[C@H](CO)NC(=O)C[C@H](O)CCCCCCCCCCC | – | – | 9320 | – | inactive | –
1.85 (≈ 1.98 µM) | CCCCCCCCCCCC(=O)O[C@H](CCCCCCCCCCC)CC(=O)N[C@H](CCOP(=O)(O)O)C(=O)NCCC[C@H](CO)NC(=O)C[C@H](O)CCCCCCCCCCC | – | – | 14257 | – | inactive | –
0.55 (≈ 0.542 µM) | CCCCCCCCCCCC(=O)O[C@H](CCCCCCCCCCC)CC(=O)N[C@H](CCOP(=O)(O)O)C(=O)NCCC[C@H](COP(=O)(O)O)NC(=O)C[C@H](O)CCCCCCCCCCC | – | – | 1072 | – | Active | inactive
0.15 (≈ 0.148 µM) | CCCCCCCCCCCC(=O)O[C@H](CCCCCCCCCCC)CC(=O)N[C@@H](CCOP(=O)(O)O)C(=O)NCCC[C@H](COP(=O)(O)O)NC(=O)C[C@H](O)CCCCCCCCCCC | – | – | 240 | – | Active | inactive
0.083 | CCCCCCCCCCCC(=O)O[C@H](CCCCCCCCCCC)CC(=O)NC(CCOP(=O)(O)O)C(=O)NCCC[C@H](COP(=O)(O)O)NC(=O)C[C@H](O)CCCCCCCCCCC (mixture of isomers) | inactive | – | 874 | inactive | Active | inactive
0.025 (≈ 0.022 µM) | CCCCCCCCCCCC(=O)O[C@H](CCCCCCCCCCC)CC(=O)N[C@H]1[C@H](OC[C@H]2O[C@H](OP(=O)(O)O)[C@H](NC(=O)C[C@H](O)CCCCCCCCCCC)[C@@H](O)[C@@H]2O)O[C@H](CO)[C@@H](OP(=O)(O)O)[C@@H]1O [DEFOSLIMOD] | – | – | – | – | – | –
